Test results taken from ChEMBL document CHEMBL1157042, “Triazole incorporated thiazoles as a new class of anticonvulsants: design, synthesis and in vivo screening” (Eur J Med Chem, 2010).
Activity calls are given as the source filed them.

Experiments:
[1] = Neurotoxicity in ip dosed Swiss albino mouse after 4 hrs; type: toxicity, organism-based; settings: in vivo
In short: (§1)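 Albino mice of either sex (25–30 g), 6 per group, received i.p. doses of 30, 100 and 300 mg/kg in polyethylene glycol. Trained mice were tested on the rotorod at 0.5 h and 4.0 h. Neurotoxicity was failure to keep balance on the rod for at least 1 min in each trial. The value recorded is the minimum dose affecting half or more of the mice.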

Mus musculus [2] = assay: Anticonvulsant activity in ip dosed Swiss albino mouse assessed as inhibition of maximum electric shock-induced motor impairment after 0.5 hrs; type: functional; settings: read-out: MED
Mus musculus [3] = assay: Anticonvulsant activity in Swiss albino mouse assessed as inhibition of PTZ-induced motor impairment at 300 mg/kg, ip after 0.5 hrs; type: functional, organism-based; design: dose 300 mg/kg
In short: (§2)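 Albino mice of either sex (25–30 g), 6 per group. Test compound was given i.p. in polyethylene glycol at 30, 100 or 300 mg/kg, and subcutaneous pentylenetetrazole challenge followed 0.5 h or 4.0 h later. Activity was scored as protection in half or more of the mice.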

Mus musculus [4] = assay: Neurotoxicity in Swiss albino mouse at 300 mg/kg, ip after 0.5 hrs; type: toxicity, organism-based; design: dose 300 mg/kg, route intraperitoneal; settings: in vivo
Mus musculus [5] = assay: Anticonvulsant activity in Swiss albino mouse assessed as inhibition of maximum electric shock-induced motor impairment at 300 mg/kg, ip after 4 hrs; type: functional, organism-based; design: dose 300 mg/kg
In short: (§3)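 Albino mice of either sex (25–30 g), 6 per group, given drug i.p. in polyethylene glycol at 30, 100 and 300 mg/kg. Maximal electroshock was applied at 0.5 h and 4.0 h. Protection meant abolition of hind limb tonic extension.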

Mus musculus [6] = assay: Anticonvulsant activity in ip dosed Swiss albino mouse assessed as inhibition of PTZ-induced motor impairment after 4 hrs; type: functional; settings: read-out: MED
In short: (§4)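 Albino mice of either sex (25–30 g), 6 per group, dosed i.p. in polyethylene glycol at 30, 100 or 300 mg/kg. Subcutaneous pentylenetetrazole was given at 0.5 h or 4.0 h, and mice were watched for 30 min. Protection meant no threshold seizure (single clonic spasm episode of at least 5 s). The value is the minimum dose protecting half or more.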

Mus musculus [7] = assay: Anticonvulsant activity in ip dosed Swiss albino mouse assessed as inhibition of PTZ-induced motor impairment after 0.5 hrs; type: functional; settings: read-out: MED; in short: as §4
[8] = Neurotoxicity in ip dosed Swiss albino mouse after 0.5 hrs; type: toxicity, organism-based; settings: in vivo; in short: as §1
Mus musculus [9] = assay: Anticonvulsant activity in ip dosed Swiss albino mouse assessed as inhibition of maximum electric shock-induced motor impairment after 4 hrs; type: functional; settings: read-out: MED
Mus musculus [10] = assay: Anticonvulsant activity in Swiss albino mouse assessed as inhibition of PTZ-induced motor impairment at 300 mg/kg, ip after 4 hrs; type: functional, organism-based; design: dose 300 mg/kg; in short: as §2
Mus musculus [11] = assay: Anticonvulsant activity in Swiss albino mouse assessed as inhibition of maximum electric shock-induced motor impairment at 300 mg/kg, ip after 0.5 hrs; type: functional, organism-based; design: dose 300 mg/kg; in short: as §3
Mus musculus [12] = assay: Neurotoxicity in Swiss albino mouse at 300 mg/kg, ip after 4 hrs; type: toxicity, organism-based; design: dose 300 mg/kg, route intraperitoneal; settings: in vivo
Mus musculus [13] = assay: Anticonvulsant activity in ip dosed Swiss albino mouse assessed as inhibition of PTZ-induced motor impairment; type: functional
Mus musculus [14] = assay: Anticonvulsant activity in ip dosed Swiss albino mouse assessed as inhibition of maximum electric shock-induced motor impairment; type: functional
Mus musculus [15] = assay: Protective index, ratio of TD50 for neurotoxicity in po dosed Swiss albino mouse to ED50 for inhibition of maximal electroshock-induced seizures po dosed Swiss albino mouse; type: functional
[16] = Toxicity in ip dosed Swiss albino mouse after 24 hrs; type: organism-based; settings: in vivo
In short: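 Albino mice of either sex (25–30 g), in groups of 10, received a range of i.p. doses in polyethylene glycol until at least three points fell within 10–90% effect. Mortality was scored 24 h after injection.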

Mus musculus [17] = assay: Anticonvulsant activity in po dosed Swiss albino mouse assessed as inhibition of maximum electric shock-induced motor impairment after 2 hrs; type: functional
In short: (§5)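 Phase IV: same procedure as i.p. phase II (MES protection, or rotorod failure for at least 1 min per trial), but drugs were given orally. Groups of 10 albino mice got a dose range yielding at least three points within 10–90% effect. ED50 or TD50 was read at the indicated time via Litchfield–Wilcoxon.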

Mus musculus [18] = species: Mus musculus; assay: Protective index, ratio of TD50 for neurotoxicity in Swiss albino mouse to ED50 for inhibition of PTZ-induced motor impairment Swiss albino mouse; type: functional
Mus musculus [19] = species: Mus musculus; assay: Protective index, ratio of TD50 for neurotoxicity in Swiss albino mouse to ED50 for inhibition of maximal electroshock-induced seizures Swiss albino mouse; type: functional
[20] = Neurotoxicity in po dosed Swiss albino mouse after 2 hrs; type: toxicity, organism-based; settings: in vivo; in short: as §5
Mus musculus [21] = species: Mus musculus; assay: Ratio of HD50 for hypnotic activity in Swiss albino mouse to ED50 for inhibition of PTZ-induced motor impairment Swiss albino mouse; type: functional
In short: (§6)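 Ratio of HD50 to i.p. ED50 (scPTZ or MES). HD50, in mg/kg, came from loss of righting reflex in i.p.-dosed albino mice, with a dose range analysed as for phase II ED50.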

[22] = Neurotoxicity in ip dosed Swiss albino mouse; type: toxicity, organism-based; settings: in vivo
Mus musculus [23] = species: Mus musculus; assay: Ratio of HD50 for hypnotic activity in Swiss albino mouse to ED50 for inhibition of maximal electroshock-induced seizures Swiss albino mouse; type: functional; in short: as §6
Mus musculus [24] = assay: Sedative-hypnotic activity in ip dosed Swiss albino mouse after 24 hrs; type: organism-based; settings: in vivo

Structure (SMILES)	MTD at 4 h [1] [mg/kg]	minimal effective dose (Mus musculus [2]) [mg/kg]	inhibition (Mus musculus [3])	Activity (Mus musculus [4])	minimal effective dose (Mus musculus [6]) [mg/kg]	minimal effective dose (Mus musculus [7]) [mg/kg]	MTD at 0.5 h [8] [mg/kg]	minimal effective dose (Mus musculus [9]) [mg/kg]	inhibition (Mus musculus [10])	Activity (Mus musculus [12])	other results
S=c1[nH]nc(Nc2nc(-c3ccccc3)cs2)n1-c1ccccc1	300	300	inactive	Non-toxic	300	–	–	–	–	–	inhibition (Mus musculus [5]): inactive
Cc1ccccc1-n1c(Nc2nc(-c3ccc([N+](=O)[O-])cc3)cs2)n[nH]c1=S	100	100	–	–	300	100	300	100	–	–	–
Cc1ccc(-n2c(Nc3nc(-c4ccc(Br)cc4)cs3)n[nH]c2=S)cc1	100	100	–	Non-toxic	300	300	–	300	–	–	–
Cc1ccc(-n2c(Nc3nc(-c4ccc([N+](=O)[O-])cc4)cs3)n[nH]c2=S)cc1	100	100	–	–	–	300	100	300	inactive	–	–
S=c1[nH]nc(Nc2nc(-c3ccc(Br)cc3)cs2)n1-c1ccccc1	300	–	inactive	Non-toxic	–	–	–	300	inactive	–	–
CCC1(C)CC(=O)NC1=O (stereo unspecified) [ETHOSUXIMIDE]	–	–	inactive	Non-toxic	300	100	–	–	–	Non-toxic	inhibition (Mus musculus [5]): inactive; inhibition (Mus musculus [11]): inactive
COc1ccc(-n2c(Nc3nc(-c4ccc(Br)cc4)cs3)n[nH]c2=S)cc1	–	300	inactive	Non-toxic	–	–	–	300	inactive	Non-toxic	–
CCC1(c2ccccc2)C(=O)NC(=O)NC1=O [PHENOBARBITAL]	300	100	–	–	–	–	100	30	–	–	ED50 (Mus musculus [13]): 13.2 mg/kg; ED50 (Mus musculus [14]): 21.8 mg/kg
COc1ccc(-n2c(Nc3nc(-c4ccccc4)cs3)n[nH]c2=S)cc1	–	100	inactive	Non-toxic	300	–	–	100	–	Non-toxic	–
NC(=O)N1c2ccccc2C=Cc2ccccc21 [CARBAMAZEPINE]	–	–	–	–	–	–	–	–	–	–	ED50 (Mus musculus [13]): > 100 mg/kg; ED50 (Mus musculus [14]): 8.8 mg/kg
COc1ccc(-n2c(Nc3nc(-c4ccc(Cl)cc4)cs3)n[nH]c2=S)cc1	–	30	–	Non-toxic	–	300	–	100	inactive	Non-toxic	Ratio TD50/ED50 (Mus musculus [15]): 13.4; LD50 at 24 h [16]: 946 mg/kg; ED50 (Mus musculus [17]): 54.8 mg/kg; Ratio TD50/ED50 (Mus musculus [18]): 2.4; ED50 (Mus musculus [13]): 179 mg/kg; Ratio TD50/ED50 (Mus musculus [19]): 18.3; TD50 at 2 h [20]: 735 mg/kg; ED50 (Mus musculus [14]): 23.9 mg/kg; Ratio (Mus musculus [21]): 4.85; TD50 [22]: 439 mg/kg; Ratio (Mus musculus [23]): 36.27; HD50 (Mus musculus [24]): 867 mg/kg
O=[N+]([O-])c1ccc(-c2csc(Nc3n[nH]c(=S)n3-c3ccccc3)n2)cc1	300	–	inactive	–	–	–	300	300	inactive	–	inhibition (Mus musculus [11]): inactive
S=c1[nH]nc(Nc2nc(-c3ccc(Cl)cc3)cs2)n1-c1ccccc1	–	–	inactive	Non-toxic	–	–	–	300	inactive	Non-toxic	inhibition (Mus musculus [11]): inactive
